# Columns and labels:
# Format in all cases: functional
# RXF 393 = assay: Growth inhibition of human RXF393 cells at 10 uM after 48 hrs by coulter counter analysis; conditions: RXF 393, 48 h, read-out: GI
# Procedure, shortened: (§1)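 Single-dose NCI 60-line panel screen of test compounds. Cells grown in RPMI 1640 with 10% FBS. Compounds dissolved in DMSO, then diluted in phosphate buffer saline (final DMSO below 1%). Wells run in duplicate at 6 × 10⁴ cells/ml. Controls held PBS and DMSO at matching dilutions. Incubation 48 h at 37 °C under humidified 5% CO2. Cells diluted tenfold in saline and counted by Coulter counter. Percent growth inhibition taken from mean-graph of treated-cell growth.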
# PC-3 = assay: Growth inhibition of human PC3 cells at 10 uM after 48 hrs by coulter counter analysis; conditions: PC-3, 48 h, read-out: GI; procedure, shortened: as §1
# HCT-116 = assay: Growth inhibition of human HCT116 cells at 10 uM after 48 hrs by coulter counter analysis; conditions: HCT-116, 48 h, read-out: GI; procedure, shortened: as §1
# UO-31 = assay: Growth inhibition of human UO31 cells at 10 uM after 48 hrs by coulter counter analysis; conditions: UO-31, 48 h, read-out: GI
# Procedure, shortened: (§2)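 Single-dose screen in the NCI 60 cell line panel. Cells grown in RPMI 1640 with 10% FBS. Compounds dissolved in DMSO and diluted in phosphate buffered saline, final DMSO under 1%. Duplicate wells seeded from culture at 6 × 10⁴ cells/ml. Incubated 48 h at 37 °C, humidified, 5% CO2. Cells diluted tenfold in saline and Coulter-counted. Percent growth inhibition computed against PBS/DMSO controls.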
# NCI-H226 = assay: Growth inhibition of human NCI-H226 cells at 10 uM after 48 hrs by coulter counter analysis; conditions: NCI-H226, 48 h, read-out: GI; procedure, shortened: as §1
# CAKI-1 = assay: Growth inhibition of human Caki1 cells at 10 uM after 48 hrs by coulter counter analysis; conditions: CAKI-1, 48 h, read-out: GI; procedure, shortened: as §1
# NCI-H460 = assay: Growth inhibition of human NCI-H460 cells at 10 uM after 48 hrs by coulter counter analysis; conditions: NCI-H460, 48 h, read-out: GI; procedure, shortened: as §1
# SR = assay: Growth inhibition of human SR cells at 10 uM after 48 hrs by coulter counter analysis; conditions: read-out: GI; procedure, shortened: as §2
# SF-539 = assay: Growth inhibition of human SF539 cells at 10 uM after 48 hrs by coulter counter analysis; conditions: SF-539, 48 h, read-out: GI; procedure, shortened: as §1
# SK-MEL-28 = assay: Growth inhibition of human SK-MEL-28 cells at 10 uM after 48 hrs by coulter counter analysis; conditions: SK-MEL-28, 48 h, read-out: GI; procedure, shortened: as §1
# MDA-MB-468 = assay: Growth inhibition of human MDA-MB-468 cells at 10 uM after 48 hrs by coulter counter analysis; conditions: MDA-MB-468, 48 h, read-out: GI; procedure, shortened: as §1
# OVCAR-4 = assay: Growth inhibition of human OVCAR4 cells at 10 uM after 48 hrs by coulter counter analysis; conditions: OVCAR-4, 48 h, read-out: GI; procedure, shortened: as §1
# BT-549 = assay: Growth inhibition of human BT549 cells at 10 uM after 48 hrs by coulter counter analysis; conditions: BT-549, 48 h, read-out: GI; procedure, shortened: as §1
# HCT-15 = assay: Growth inhibition of human HCT15 cells at 10 uM after 48 hrs by coulter counter analysis; conditions: HCT-15, 48 h, read-out: GI; procedure, shortened: as §1
# KM12 = assay: Growth inhibition of human KM12 cells at 10 uM after 48 hrs by coulter counter analysis; conditions: KM12, 48 h, read-out: GI; procedure, shortened: as §1
# HL-60(TB) = assay: Growth inhibition of human HL-60(TB) cells at 10 uM after 48 hrs by coulter counter analysis; conditions: HL-60, 48 h, read-out: GI
# Procedure, shortened: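 Cells grown in RPMI 1640 with 10% FBS. Compound was dissolved in DMSO and diluted in PBS (under 1% DMSO final), then added in duplicate wells to culture at 6 × 10⁴ cells/ml. PBS/DMSO vehicle controls were included. Incubated at 37 °C, humidified 5% CO₂, for 48 h. Cells were diluted 10-fold in saline and Coulter-counted. Single-dose NCI-60 screen, read as percent growth inhibition.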
# U-251 = assay: Growth inhibition of human U251 cells at 10 uM after 48 hrs by coulter counter analysis; conditions: U-251, 48 h, read-out: GI; procedure, shortened: as §2
# RPMI-8226 = assay: Growth inhibition of human RPMI8226 cells at 10 uM after 48 hrs by coulter counter analysis; conditions: RPMI-8226, 48 h, read-out: GI; procedure, shortened: as §1
# MDA-MB-231 = assay: Growth inhibition of human MDA-MB-231 cells at 10 uM after 48 hrs by coulter counter analysis; conditions: MDA-MB-231, 48 h, read-out: GI; procedure, shortened: as §1
# COLO 205 = assay: Growth inhibition of human COLO205 cells at 10 uM after 48 hrs by coulter counter analysis; conditions: COLO 205, 48 h, read-out: GI; procedure, shortened: as §1
Compound,inhibition of growth at 10 µM (RXF 393) [%],inhibition of growth at 10 µM (PC-3) [%],inhibition of growth at 10 µM (HCT-116) [%],inhibition of growth at 10 µM (UO-31) [%],inhibition of growth at 10 µM (NCI-H226) [%],inhibition of growth at 10 µM (CAKI-1) [%],inhibition of growth at 10 µM (NCI-H460) [%],inhibition of growth at 10 µM (SR) [%],inhibition of growth at 10 µM (SF-539) [%],inhibition of growth at 10 µM (SK-MEL-28) [%],inhibition of growth at 10 µM (MDA-MB-468) [%],inhibition of growth at 10 µM (OVCAR-4) [%],inhibition of growth at 10 µM (BT-549) [%],inhibition of growth at 10 µM (HCT-15) [%],inhibition of growth at 10 µM (KM12) [%],inhibition of growth at 10 µM (HL-60(TB)) [%],inhibition of growth at 10 µM (U-251) [%],inhibition of growth at 10 µM (RPMI-8226) [%],inhibition of growth at 10 µM (MDA-MB-231) [%],inhibition of growth at 10 µM (COLO 205) [%]
Cc1cnc(NC(=O)CCN2CCN(c3ccccc3)CC2)s1,< 10,< 10,< 10,12.8,< 10,< 10,< 10,14.3,< 10,< 10,< 10,< 10,< 10,< 10,< 10,< 10,< 10,< 10,< 10,< 10
CCOC(=O)c1sc(NC(=O)CN(C)C)nc1C,< 10,< 10,< 10,14.8,< 10,< 10,< 10,< 10,< 10,< 10,< 10,< 10,< 10,< 10,< 10,< 10,< 10,< 10,< 10,< 10
CCOC(=O)c1sc(NC(=O)CCN2CCOCC2)nc1C,< 10,< 10,< 10,10.6,< 10,< 10,< 10,< 10,< 10,< 10,< 10,< 10,< 10,< 10,< 10,< 10,< 10,< 10,< 10,< 10
CCOC(=O)c1sc(NC(=O)CCN2CCN(C)CC2)nc1C,< 10,< 10,< 10,19.3,< 10,12.5,< 10,20.3,< 10,< 10,25.2,< 10,< 10,< 10,< 10,< 10,< 10,< 10,< 10,< 10
CCOC(=O)c1sc(NC(=O)CCN2CCN(c3ccccc3)CC2)nc1C,< 10,< 10,< 10,19.7,< 10,< 10,< 10,< 10,< 10,< 10,< 10,< 10,< 10,< 10,< 10,< 10,< 10,< 10,< 10,< 10
O=C(CCCl)Nc1nc(-c2ccccc2)cs1,80.4,57.9,78.3,83.2,29.3,69.3,63.6,65.4,81.5,19.4,–,24.8,74.5,73,52.6,17.9,55.8,93.1,53.5,55.6
CN1CCN(CCC(=O)Nc2nc(-c3ccccc3)cs2)CC1,11.1,10.9,< 10,54,17.4,15.9,< 10,< 10,< 10,< 10,< 10,< 10,16.5,< 10,< 10,11.6,< 10,11.7,11.6,< 10
O=C(CN1CCN(c2ccccc2)CC1)Nc1nc(-c2ccccc2)cs1,< 10,26.3,17.7,51.4,19.1,36.6,25,< 10,< 10,< 10,30.4,< 10,11.3,54.6,< 10,22,< 10,25,29.2,12.4
O=C(CCN1CCN(c2ccccc2)CC1)Nc1nc(-c2ccccc2)cs1,11.8,28.3,41.7,68.9,26.6,37.7,11.3,19.9,15.4,< 10,33.4,36.2,26.1,20.6,10.7,< 10,15.6,16.8,< 10,< 10

# From ChEMBL document CHEMBL2040727, “Substituted thiazoles VI. Synthesis and antitumor activity of new 2-acetamido- and 2 or 3-propanamido-thiazole analogs” (2012)
